Measured values as given in ChEMBL document CHEMBL1122803, “Folate antagonists. 22. Antimalarial and antibacterial effects of 2,4-diamino-6-quinazolinesulfonamides” (1984).

Tested on: Plasmodium berghei
Assay: Antimalarial activity as survivor numbers at day 60 for drug-sensitive Plasmodium berghei infected mice (Mus musculus) after 72 hr
Format: functional
How it was run: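 Normal drug-sensitive P. berghei infection in mice. A single subcutaneous dose was given 72 h postinfection, dissolved or suspended in sesame or peanut oil. Groups were five animals (ten where indicated). Mice alive at 60 days postinfection were counted as "cured", without subinoculation confirmation. Toxic deaths on days 2–5 were recorded separately.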

Compound `Nc1nc(N)c2cc(S(=O)(=O)c3ccc4ccccc4c3)ccc2n1` has a survivors at day 60 of 5.
